According to ChEMBL document CHEMBL4325887, “Lipophilic Permeability Efficiency Reconciles the Opposing Roles of Lipophilicity in Membrane Permeability and Aqueous Solubility” (J Med Chem, 2018):
Values after ≈ are worked out from the molar mass of the structure shown. Where a SMILES comes first, the peptide text is derived from it. [ ]: non-standard residue; d: D form. NMeY = CN[C@@H](Cc1ccc(O)cc1)C(=O)O; NMeF = CN[C@@H](Cc1ccccc1)C(=O)O; dNMeF = CN[C@H](Cc1ccccc1)C(=O)O; NMeA = CN[C@@H](C)C(=O)O; dNMeA = CN[C@H](C)C(=O)O; Sar = CNCC(=O)O

Experiments:
[1] = Apparent permeability in human Caco2 cells; type: ADME, cell-based; conditions: Caco-2
Procedure, shortened: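 Apical-to-basolateral permeation (Papp, ×10-6 cm/s) was measured in quadruplicate. Compound was quantified by selected-mass UPLC-MS.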

[2] = Thermodynamic aqueous solubility of compound in pH 7.4 PBS by UPLC-MS analysis; type: physicochemical; conditions: PBS pH 7.4, pH 7.4; read-out: Therm_solubility
[3] = 1,9-decadiene/aqueous buffer solution partition coefficient, log D of the compound in PBS at pH 7.4 by shake flask method; type: physicochemical
[4] = Apparent permeability in low-efflux MDCK2 cells at 2 uM by lucifer yellow dye-based UPLC-MS analysis; type: ADME, cell-based, Canis lupus familiaris, MDCK-II; conditions: dog, MDCK
[5] = Apparent permeability of compound in pH 7.4 PBS after 16 hrs by PAMPA assay; type: ADME

Papp [1] [×10⁻⁶ cm/s] | solubility thermodynamic [2] [µM] | logD hydrocarbon water [3] | Papp at 2 µM [4] [×10⁻⁶ cm/s] | SMILES | Papp at 16 h [5] [×10⁻⁶ cm/s]
> 10 | – | – | – | CC[C@H]1OC(=O)[C@H](C)[C@@H](O[C@H]2C[C@@](C)(OC)[C@@H](O)[C@H](C)O2)[C@H](C)[C@@H](O[C@@H]2O[C@H](C)C[C@H](N(C)C)[C@H]2O)[C@](C)(O)C[C@@H](C)/C(=N/OCOCCOC)[C@H](C)[C@@H](O)[C@]1(C)O | –
– | 33 (≈ 40.2 µg/mL) | 2.43 | 0.5 | C/C=C/C[C@@H](C)[C@@H](O)[C@H]1C(=O)N[C@@H]([C@@H](C)O)C(=O)N(C)CC(=O)N(C)[C@@H](CC(C)C)C(=O)N[C@@H](C(C)C)C(=O)N(C)[C@@H](CC(C)C)C(=O)N[C@@H](C)C(=O)N[C@H](C)C(=O)N(C)[C@@H](CC(C)C)C(=O)N(C)[C@@H](CC(C)C)C(=O)N(C)[C@@H](C(C)C)C(=O)N1C | –
– | 0.12 (≈ 0.146 µg/mL) | 3.86 | 0.7 | C/C=C/C[C@@H](C)[C@@H](O)[C@H]1C(=O)N[C@@H](C(C)C)C(=O)N(C)CC(=O)N(C)[C@@H](CC(C)C)C(=O)N[C@@H](C(C)C)C(=O)N(C)[C@@H](CC(C)C)C(=O)N[C@@H](C)C(=O)N[C@H](C)C(=O)N(C)[C@@H](CC(C)C)C(=O)N(C)[C@@H](CC(C)C)C(=O)N(C)[C@@H](C(C)C)C(=O)N1C | –
– | 0.005 (≈ 0.00622 µg/mL) | 4.14 | – | C/C=C/C[C@@H](C)[C@@H](OC(C)=O)[C@H]1C(=O)N[C@@H](CC)C(=O)N(C)CC(=O)N(C)[C@@H](CC(C)C)C(=O)N[C@@H](C(C)C)C(=O)N(C)[C@@H](CC(C)C)C(=O)N[C@@H](C)C(=O)N[C@H](C)C(=O)N(C)[C@@H](CC(C)C)C(=O)N(C)[C@@H](CC(C)C)C(=O)N(C)[C@@H](C(C)C)C(=O)N1C | –
– | 27 (≈ 32.1 µg/mL) | 3.18 | 1.4 | C/C=C/C[C@@H](C)[C@@H](O)[C@H]1C(=O)N[C@@H](C)C(=O)N(C)CC(=O)N(C)[C@@H](CC(C)C)C(=O)N[C@@H](C(C)C)C(=O)N(C)[C@@H](CC(C)C)C(=O)N[C@@H](C)C(=O)N[C@H](C)C(=O)N(C)[C@@H](CC(C)C)C(=O)N(C)[C@@H](CC(C)C)C(=O)N(C)[C@@H](C(C)C)C(=O)N1C | –
– | 2.2 (≈ 2.65 µg/mL) | 2.61 | – | C/C=C/C[C@@H](C)[C@H]1OC(=O)[C@H](C(C)C)N(C)C(=O)[C@H](CC(C)C)N(C)C(=O)[C@H](CC(C)C)N(C)C(=O)[C@@H](C)NC(=O)[C@H](C)NC(=O)[C@H](CC(C)C)N(C)C(=O)[C@H](C(C)C)NC(=O)[C@H](CC(C)C)N(C)C(=O)CN(C)C(=O)[C@H](CC)NC(=O)[C@H]1NC | –
– | 17 (≈ 13.7 µg/mL) | -1.78 | – | CC[C@H](C)[C@@H]1NC(=O)[C@H](Cc2ccc(O)cc2)N(C)C(=O)[C@H](C)NC(=O)CN(C)C(=O)[C@@H]2CCCN2C(=O)[C@@H](Cc2ccccc2)N(C)C(=O)[C@H](CC(C)C)NC1=O (cyclo(A[NMeY]IL[dNMeF]P[Sar])) | –
– | 9 (≈ 7.54 µg/mL) | -1.52 | – | CC[C@H](C)[C@@H]1NC(=O)[C@H](Cc2ccc(O)cc2)N(C)C(=O)[C@H](Cc2ccccc2)NC(=O)CN(C)C(=O)[C@@H]2CCCN2C(=O)[C@@H](Cc2ccccc2)N(C)C(=O)[C@H](C)NC1=O (cyclo(A[dNMeF]P[Sar]F[NMeY]I)) | –
– | 0.45 (≈ 0.396 µg/mL) | -0.13 | – | CC[C@H](C)[C@@H]1NC(=O)[C@H](Cc2ccc(O)cc2)N(C)C(=O)[C@H](Cc2ccccc2)NC(=O)CN(C)C(=O)[C@@H]2CCCN2C(=O)[C@@H](Cc2ccccc2)N(C)C(=O)[C@H](CC(C)C)NC1=O [CORDYHEPTAPEPTIDE A] (cyclo(F[NMeY]IL[dNMeF]P[Sar])) | –
– | 2.7 (≈ 2.34 µg/mL) | -0.43 | – | CC(C)C[C@@H]1NC(=O)[C@H](C(C)C)NC(=O)[C@H](Cc2ccc(O)cc2)N(C)C(=O)[C@H](Cc2ccccc2)NC(=O)CN(C)C(=O)[C@@H]2CCCN2C(=O)[C@@H](Cc2ccccc2)N(C)C1=O [Cordyheptapeptide C] | 1.9
1 to 3 | – | -3.9 | – | CC[C@H]1OC(=O)[C@H](C)[C@@H](O[C@H]2C[C@@](C)(OC)[C@@H](O)[C@H](C)O2)[C@H](C)[C@@H](O[C@@H]2O[C@H](C)C[C@H](N(C)C)[C@H]2O)[C@](C)(O)C[C@@H](C)C(=O)[C@H](C)[C@@H](O)[C@]1(C)O [ERYTHROMYCIN] | –

Second part, the compound before the results:

SMILES | Papp [1] [×10⁻⁶ cm/s] | solubility thermodynamic [2] [µM] | logD hydrocarbon water [3] | Papp at 2 µM [4] [×10⁻⁶ cm/s] | Papp at 16 h [5] [×10⁻⁶ cm/s]
CC[C@@H]1NC(=O)[C@H](CC(C)C)N(C)C(=O)[C@H](C(C)C)N(C)C(=O)[C@H](CC(C)C)N(C)C(=O)[C@H](CC(C)C)N(C)C(=O)[C@@H](C)NC(=O)[C@H](C)NC(=O)[C@H](CC(C)C)N(C)C(=O)[C@H](C(C)C)NC(=O)[C@H](CC(C)C)N(C)C(=O)CN(C)C1=O | – | 22 (≈ 25.2 µg/mL) | 3.94 | 1.8 | –
CC[C@@H]1NC(=O)[C@H](CC(C)C)N(C)C(=O)[C@H](CC)N(C)C(=O)[C@H](CC(C)C)N(C)C(=O)[C@H](CC(C)C)N(C)C(=O)[C@@H](C)NC(=O)[C@H](C)NC(=O)[C@H](CC(C)C)N(C)C(=O)[C@H](C(C)C)NC(=O)[C@H](CC(C)C)N(C)C(=O)CN(C)C1=O | – | 10 (≈ 11.3 µg/mL) | 3.64 | 2.7 | –
CC(C)C[C@@H]1NC(=O)[C@H](C)NC(=O)[C@H](Cc2ccc(O)cc2)N(C)C(=O)[C@H](Cc2ccccc2)NC(=O)CN(C)C(=O)[C@@H]2CCCN2C(=O)[C@@H](Cc2ccccc2)N(C)C1=O (cyclo(AL[dNMeF]P[Sar]F[NMeY])) | – | 10 (≈ 8.38 µg/mL) | -2.44 | – | 0.2
CC[C@H](C)[C@@H]1NC(=O)[C@H](C)N(C)C(=O)[C@H](Cc2ccccc2)NC(=O)CN(C)C(=O)[C@@H]2CCCN2C(=O)[C@@H](Cc2ccccc2)N(C)C(=O)[C@H](CC(C)C)NC1=O (cyclo(F[NMeA]IL[dNMeF]P[Sar])) | – | 16 (≈ 12.6 µg/mL) | 0.71 | – | 5.9
CC[C@H](C)[C@@H]1NC(=O)[C@H](Cc2ccccc2)N(C)C(=O)[C@H](Cc2ccccc2)NC(=O)CN(C)C(=O)[C@@H]2CCCN2C(=O)[C@@H](Cc2ccccc2)N(C)C(=O)[C@H](CC(C)C)NC1=O (cyclo(F[NMeF]IL[dNMeF]P[Sar])) | – | 2.3 (≈ 1.99 µg/mL) | 2.13 | – | 2.3
CC[C@H](C)[C@@H]1NC(=O)[C@H](Cc2ccc(O)cc2)N(C)C(=O)[C@H](Cc2ccccc2)NC(=O)CN(C)C(=O)[C@@H]2CCCN2C(=O)[C@@H](C)N(C)C(=O)[C@H](CC(C)C)NC1=O (cyclo(F[NMeY]IL[dNMeA]P[Sar])) | – | – | -1.71 | – | 1.3
CC[C@H](C)[C@@H]1NC(=O)[C@H](Cc2ccc(O)cc2)N(C)C(=O)[C@H](Cc2ccccc2)NC(=O)CN(C)C(=O)[C@H](C)N(C)C(=O)[C@@H](Cc2ccccc2)N(C)C(=O)[C@H](CC(C)C)NC1=O (cyclo(F[NMeY]IL[dNMeF][NMeA][Sar])) | – | 37 (≈ 32.1 µg/mL) | 0.92 | – | 7.8
CC[C@H]1OC(=O)[C@H](C)[C@@H](O[C@H]2C[C@@](C)(OC)[C@@H](O)[C@H](C)O2)[C@H](C)[C@@H](O[C@@H]2O[C@H](C)C[C@H](N(C)C)[C@H]2O)[C@](C)(O)C[C@@H](C)CN(C)[C@H](C)[C@@H](O)[C@]1(C)O [AZITHROMYCIN] | 1 to 3 | – | – | – | –
CC[C@H]1OC(=O)[C@H](C)[C@@H](O[C@H]2C[C@@](C)(OC)[C@@H](O)[C@H](C)O2)[C@H](C)[C@@H](O[C@@H]2O[C@H](C)C[C@H](N(C)C)[C@H]2O)[C@](C)(OC)C[C@@H](C)C(=O)[C@H](C)[C@@H](O)[C@]1(C)O [CLARITHROMYCIN] | > 10 | – | – | – | –
